Series [1] relates to Influenza A virus. Kind of series: Antiviral activity against Influenza A virus A/WSN/33(H1N1) infected in HEK293T-Gluc cells pretreated for 2 hrs followed by viral infection and measured after 24 hrs by Gaussia luciferase reporter gene assay. It is filed as functional, organism-based. Conditions: A/WSN/1933(H1N1), HEK-293T. Put shortly:
(§1)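 Reporter cells were HEK293T cells stably transfected with pLenti6-Gluc, which constitutively expresses negative-strand Gaussia luciferase RNA that becomes positive-strand on IAV infection. Cells were infected with A/WSN/33 or A/PR/8/1934 (H1N1). Antiviral activity was read as Gluc signal, and IC50 values were derived. Ribavirin served as positive control.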
Background: In a reporter assay the amount or activity of a reporter protein is the signal.

A short description of series [2]: Cytotoxicity against human HEK293T cells assessed as reduction in cell viability after 48 hrs by CCK8 assay. It is filed as cell-based, HEK-293T. (Formazan colour is commonly taken as a measure of viable cells.)
The nature of series [3]: Selectivity index, ratio of CC50 for human HEK293T cells to IC50 for Influenza A virus A/WSN/33(H1N1) infected in HEK293T-Gluc cells. It is filed as toxicity, cell-based. The note with it: read-out: Ratio CC50/IC50.
Series [4] can be described thus: Cytotoxicity against human A549 cells assessed as reduction in cell viability after 48 hrs by CCK8 assay. It is filed as cell-based.
For series [5], the system named is Influenza A virus. The series can be described thus: Antiviral activity against Influenza A virus A/PR/8/34 (H1N1) infected in HEK293T-Gluc cells pretreated for 2 hrs followed by viral infection and measured after 24 hrs by Gaussia luciferase reporter gene assay. It is filed as functional, organism-based. The note with it: A/Puerto Rico/8/1934(H1N1), HEK-293T. In short, it runs like this:
as §1

For series [6], the system named is Influenza A virus. Kind of series: Antiviral activity against Influenza A virus A/WSN/33(H1N1) infected in HEK293T-Gluc cells assessed as inhibition of virus infection at 10 uM pretreated for 2 hrs followed by viral infection and measured after 24 hrs by Gaussia luciferase reporter gene assay. The note with it: A/WSN/1933(H1N1), HEK-293T, time 26 hrs. It is filed as functional. In short, it runs like this: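 A single-concentration screen at 10 μM was run against A/WSN/33 (H1N1) in HEK293T-Gluc reporter cells. These cells carry a stably transfected pLenti6-Gluc construct expressing negative-strand Gaussia luciferase RNA that is converted to positive strand upon infection. Inhibition ratio of infection was read from Gluc activity.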

We go through eight compounds from ChEMBL document CHEMBL4765426, “Design, synthesis and in vitro anti-influenza A virus evaluation of novel quinazoline derivatives containing S-acetamide and NH-acetamide moieties at C-4” (Eur J Med Chem, 2020).

Usually IC50 stands for the point on the concentration scale where inhibition reaches its midpoint. One may read the CC50 as the concentration at which the toxic effect on the cells reaches its halfway point. For orientation: inhibition means the change of the read-out against control, counted positive when it falls.

As for `CCN(CC)c1nc(SCC(=O)NCc2ccccc2)c2ccccc2n1`, the IC50 in the series with Influenza A virus [1] was 19.2 µM. Besides, in series [2], the CC50 at 48 h was greater than 100 µM. For the same compound, the selectivity ratio in series [3] was greater than 5.22.
In the case of `O=C(CNc1nc(N2CCCC2)nc2ccccc12)Nc1cc(Cl)cc(Cl)c1`, the CC50 at 48 h was determined as 5.92 µM in series [4] and 15.9 µM in series [2]. For the same compound, the IC50 is 9.04 µM with Influenza A virus [1] and 0.95 µM with Influenza A virus [5]. Also, in series [3], the selectivity ratio came out at 1.75.
For `O=C(CNc1nc(N2CCCC2)nc2ccccc12)Nc1ccccc1`, the CC50 at 48 h in series [4] worked out at 19 µM; in series [2] it was 23.3 µM. Further, the inhibition at 10 µM in the series on Influenza A virus [6] was 95.8%. Besides, the IC50 was determined as 1.88 µM in the series with Influenza A virus [1] and 1.47 µM with Influenza A virus [5]. Besides, the selectivity ratio in series [3] amounted to 12.4.
As for `O=C(CNc1nc(N2CCOCC2)nc2ccccc12)NCc1ccccc1`, the CC50 at 48 h in series [4] and in series [2] was greater than 100 µM in each case. Besides, the IC50 in the series with Influenza A virus [1] was found to be 3.83 µM; in the series on Influenza A virus [5] it was 6.05 µM. For the same compound, the selectivity ratio in series [3] is greater than 26.1.
In the case of `CCN(CC)c1nc(SCC(=O)Nc2ccccc2)c2ccccc2n1`, the CC50 at 48 h in series [4] and in series [2] was greater than 100 µM each time. Moreover, the 50% inhibitory concentration (IC50) in the series with Influenza A virus [1] was found to be 7.18 µM; in the series with Influenza A virus [5], 1.69 µM. Further, the selectivity ratio in series [3] was greater than 13.9.
As for `CCN(CC)c1nc(NCC(=O)NCc2ccccc2)c2ccccc2n1`, the CC50 at 48 h in series [4] and in series [2] was greater than 100 µM each time. Besides, the IC50 in the series with Influenza A virus [1] is 5 µM; in the series on Influenza A virus [5], 5.8 µM. Also, in series [3], the selectivity ratio was greater than 20.
As for `O=C(CSc1nc(N2CCCC2)nc2ccccc12)NC1CC1`, the IC50 with Influenza A virus [1] is 38.2 µM. The CC50 at 48 h in series [2] is greater than 100 µM. Also, in series [3], the selectivity ratio was greater than 2.61.
For `O=C(CNc1nc(N2CCCC2)nc2ccccc12)NCc1ccco1`, in the series on Influenza A virus [1], the half-maximal inhibitory concentration (IC50) was found to be 39.4 µM. Moreover, in series [2], the CC50 at 48 h was greater than 100 µM. For the same compound, the selectivity ratio in series [3] is greater than 2.54.
